Tests used:
Histone deacetylase 11 = molecular target: T1, Histone deacetylase 11 (Homo sapiens, UniProt Q96DB2); experiment: Inhibition of recombinant human N-terminal Strep2-tagged HDAC11 (1 to 347 residues) expressed in baculovirus infected insect cells using Boc-Lys(TFA)-AMC as substrate after 60 mins by fluorescence assay
T1 sequence (Q96DB2 whole entry): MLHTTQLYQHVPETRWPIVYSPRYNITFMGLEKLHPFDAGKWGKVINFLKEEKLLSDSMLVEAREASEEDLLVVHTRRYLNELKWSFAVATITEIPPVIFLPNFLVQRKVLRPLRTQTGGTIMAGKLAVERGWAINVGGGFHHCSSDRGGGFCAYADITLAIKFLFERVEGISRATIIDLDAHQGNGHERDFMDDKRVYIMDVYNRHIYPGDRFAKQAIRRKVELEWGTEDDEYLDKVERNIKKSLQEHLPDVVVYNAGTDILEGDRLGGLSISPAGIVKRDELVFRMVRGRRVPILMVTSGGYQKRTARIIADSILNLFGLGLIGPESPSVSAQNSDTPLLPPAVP

[1] = molecular target: T2, Polyamine deacetylase HDAC10 (Homo sapiens, UniProt Q969S8); experiment: Inhibition of human HDAC10 using RHKKAc as substrate
T2 sequence (Q969S8 whole entry): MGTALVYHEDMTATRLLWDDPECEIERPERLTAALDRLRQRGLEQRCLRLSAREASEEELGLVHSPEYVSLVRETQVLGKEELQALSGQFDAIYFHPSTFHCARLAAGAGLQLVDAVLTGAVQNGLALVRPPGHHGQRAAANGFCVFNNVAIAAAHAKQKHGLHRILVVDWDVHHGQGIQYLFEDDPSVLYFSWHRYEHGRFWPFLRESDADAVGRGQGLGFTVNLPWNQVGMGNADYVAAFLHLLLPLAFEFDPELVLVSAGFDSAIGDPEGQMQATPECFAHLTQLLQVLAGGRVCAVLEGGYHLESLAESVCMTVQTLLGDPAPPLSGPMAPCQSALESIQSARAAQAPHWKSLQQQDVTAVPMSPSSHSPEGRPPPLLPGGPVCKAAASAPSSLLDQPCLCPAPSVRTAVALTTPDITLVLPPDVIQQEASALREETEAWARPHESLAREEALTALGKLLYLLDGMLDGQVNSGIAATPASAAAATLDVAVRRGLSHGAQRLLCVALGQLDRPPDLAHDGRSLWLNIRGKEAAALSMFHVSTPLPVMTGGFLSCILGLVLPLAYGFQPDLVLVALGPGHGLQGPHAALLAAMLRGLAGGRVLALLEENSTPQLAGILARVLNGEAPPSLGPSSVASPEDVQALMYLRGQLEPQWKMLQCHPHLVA

[2] = molecular target: T3, Protein deacetylase HDAC6 (Homo sapiens) (UniProt Q9UBN7); experiment: Inhibition of HDAC6 in human RPMI8226 cells assessed as increase in acetylated tubulin level by immunoblot analysis relative to control; format: cell-based
T3 sequence (whole entry): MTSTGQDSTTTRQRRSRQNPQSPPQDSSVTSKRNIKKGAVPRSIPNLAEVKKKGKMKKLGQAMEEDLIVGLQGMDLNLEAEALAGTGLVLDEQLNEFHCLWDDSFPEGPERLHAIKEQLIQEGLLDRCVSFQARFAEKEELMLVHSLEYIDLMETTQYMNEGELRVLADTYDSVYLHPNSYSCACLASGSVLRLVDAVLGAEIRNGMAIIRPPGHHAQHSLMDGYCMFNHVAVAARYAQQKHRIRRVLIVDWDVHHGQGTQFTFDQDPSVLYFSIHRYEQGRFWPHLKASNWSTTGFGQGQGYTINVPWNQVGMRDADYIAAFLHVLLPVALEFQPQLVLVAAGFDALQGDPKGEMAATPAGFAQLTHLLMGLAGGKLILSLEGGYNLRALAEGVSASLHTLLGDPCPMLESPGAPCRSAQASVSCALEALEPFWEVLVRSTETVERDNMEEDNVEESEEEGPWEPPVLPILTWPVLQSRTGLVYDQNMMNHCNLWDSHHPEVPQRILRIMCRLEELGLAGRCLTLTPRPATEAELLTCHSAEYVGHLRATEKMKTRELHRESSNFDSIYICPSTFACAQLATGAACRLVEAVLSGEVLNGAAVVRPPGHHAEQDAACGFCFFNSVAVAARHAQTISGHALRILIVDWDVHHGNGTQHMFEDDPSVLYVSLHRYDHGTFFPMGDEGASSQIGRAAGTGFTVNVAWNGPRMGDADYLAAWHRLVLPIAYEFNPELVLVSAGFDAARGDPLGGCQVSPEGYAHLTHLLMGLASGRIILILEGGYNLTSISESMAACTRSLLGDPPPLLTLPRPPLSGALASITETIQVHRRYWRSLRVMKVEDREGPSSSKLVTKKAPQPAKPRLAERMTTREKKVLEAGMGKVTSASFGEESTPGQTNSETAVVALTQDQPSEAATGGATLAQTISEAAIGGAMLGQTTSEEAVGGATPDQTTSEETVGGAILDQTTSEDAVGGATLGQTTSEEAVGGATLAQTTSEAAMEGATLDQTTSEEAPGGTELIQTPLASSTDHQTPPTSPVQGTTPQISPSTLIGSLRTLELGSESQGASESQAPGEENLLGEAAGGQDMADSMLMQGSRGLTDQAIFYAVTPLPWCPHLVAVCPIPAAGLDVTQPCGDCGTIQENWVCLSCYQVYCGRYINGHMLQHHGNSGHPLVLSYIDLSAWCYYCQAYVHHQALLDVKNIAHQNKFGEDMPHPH
Summary of the method: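 Multiple myeloma cells harvested in Tris-HCl lysis buffer (pH 7.4) with protease and phosphatase inhibitors, then centrifuged 17,000 g for 30 min at 4 °C. Lysates immunoblotted with specific antibodies for acetylated α-tubulin. Signal detected by ECL on film.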

Row | IC50 (Histone deacetylase 11) [nM] | IC50 [1] [nM] | inhibition [2] | SMILES
1 | 376 | 9790 | Dose-dependent effect | O=C(NO)c1ccc(CNc2cccc3cccnc23)cc1
2 | 1000 | 1260 | Dose-dependent effect | O=C(NO)c1ccc(CNc2cccc3ncccc23)cc1

From ChEMBL document CHEMBL4024792, “(N-Hydroxycarbonylbenylamino)quinolines as Selective Histone Deacetylase 6 Inhibitors Suppress Growth of Multiple Myeloma in Vitro and in Vivo” (J Med Chem, 2018)
